# Laboratory results reported in ChEMBL document CHEMBL1275383, “Synthesis and antioxidant properties of pulvinic acids analogues” (Bioorg Med Chem, 2010).
# Activity calls are given as the source filed them. No cut-off for these calls is given here.
# Key:
# Format in all cases: functional
# [1] = Antioxidant activity against ABTS radical assessed as Trolox equivalent
# [2] = Antioxidant activity assessed as beta-carotene bleaching activity at 116 uM after 4 hrs by spectrophotometry relative to contro
# Procedure, shortened: (§1)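 Emulsion of β-carotene, linoleic acid and Tween 40 in oxygen-saturated water added to compound in ethanol (24 or 116 µM). Incubated at 50 °C, absorbance at 470 nm read at zero and followed over 4 h. % protection = [1 − (A0 − At)/(Ac0 − Act)] × 100 versus no-compound control; triplicate, averaged.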
# [3] = Antioxidant activity assessed as protection against Fenton oxidation-induced thymidine degradation in 11.4 mM phosphate buffer at 100 uM by competitive immuno-enzymatic assay
# [4] = Antioxidant activity assessed as protection against UV/H2O2-induced thymidine degradation in 12.5 mM phosphate buffer at 100 uM by competitive immuno-enzymatic assay
# Procedure, shortened: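 Thymidine at 70 µM with compound at 100 µM and H2O2 at 5 mM in 12.5 mM phosphate buffer, irradiated at 254 nm, 1.75 J cm-2. Intact thymidine quantified by competitive anti-thymidine monoclonal antibody immunoassay; duplicate, averaged.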
# [5] = tested on: Radical scavenging activity; test: Antioxidant activity assessed as DPPH free radical scavenging activity by measuring [DPPH]/antioxidant EC50 ratio measured every 5 mins for 1 hr
# Procedure, shortened: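 DPPH (200 µM ethanol stock, 100 µM final) mixed 1:1 with compound in ethanol, 10 concentrations (0–1 10^-3 M), duplicate. Read at 515 nm every 5 min for 1 h; % remaining DPPH at steady state plotted against antioxidant/DPPH molar ratio to give EC50. Reported as antiradical power; no value if steady state not reached within 1 h.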
# [6] = Antioxidant activity assessed as protection against 340 Gy gamma-radiation-induced thymidine degradation in 12.5 mM phosphate buffer at 50 uM by competitive immuno-enzymatic assay
# Procedure, shortened: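 Thymidine at 15 µM with compound at 50 µM, 12.5 mM phosphate buffer, given 340 Gy from a 137Cs source. Remaining intact thymidine measured by competitive immunoassay with anti-thymidine monoclonal antibody; duplicate, averaged.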
# [7] = Antioxidant activity assessed as beta-carotene bleaching activity at 24 uM after 4 hrs by spectrophotometry relative to control; procedure, shortened: as §1
Compound,Activity [1] [mM],Activity [2],Activity [3] [%],Activity [4] [%],Ratio [5],Activity [6] [%],Activity [7]
COC(=O)/C=C1\OC(=O)C(c2ccc(OC)cc2)=C1O,1.31,> 44%,32,30.7,3.6,73.8,
COC(=O)/C(=C1/OC(=O)C(c2ccc(OC)cc2)=C1O)c1cccc(O)c1,1.56,,91.6,50,3.68,34.2,
O=C1O[C@H]([C@@H](O)CO)C(O)=C1O,0.64,inactive,,,4.56,,inactive
COC(=O)/C(=C1/OC(=O)C(c2ccc(OC)cc2)=C1O)c1ccc(C(C)=O)cc1,6.18,Active,41.1,41.1,3.27,34.3,Active
COC(=O)/C=C1\OC(=O)C(c2cccs2)=C1O,,,0,23.6,,51.4,
COC(=O)/C(=C1/OC(=O)C(c2ccc(OC)cc2)=C1O)c1ccccc1,1.67,,58,42.9,3.2,46.4,
COC(=O)/C(=C1/OC(=O)C(c2ccc(OC)cc2)=C1O)c1ccc(Cl)cc1,3.97,,41.7,45,3.37,22.6,
COC(=O)/C(=C1/OC(=O)C(c2ccc(OC)cc2)=C1O)c1ccccc1C(F)(F)F,12.1,Active,14.8,46.1,,17.6,
Cc1c(C)c2c(c(C)c1O)CCC(C)(C(=O)O)O2 (stereo not given),,,11.7,4.4,,5.2,
COC(=O)/C=C1\OC(=O)C(c2ccc(O)cc2)=C1O,0.48,,82.7,32.6,2.85,57.2,
COC(=O)/C=C1\OC(=O)C(c2ccccc2)=C1O,46.2,,45.8,37.7,3.22,69.4,
COC(=O)/C=C1\OC(=O)C(C(=O)OCc2ccccc2)=C1O,18.5,,0.3,13.9,0.93,23.1,
COC(=O)[C@H](O)[C@H]1OC(=O)C(c2ccc(Br)cc2)=C1O,4.91,,37.6,37.3,2.81,60.2,
COC(=O)/C=C1\OC(=O)C(c2ccc([N+](=O)[O-])cc2)=C1O,18.7,,40.7,31.5,,58.5,
COC(=O)/C(=C1/OC(=O)C(c2ccc(OC)cc2)=C1O)c1ccsc1,2.69,,45.2,34.8,2.97,76,
COC(=O)[C@H](O)[C@H]1OC(=O)C(c2ccc(F)cc2)=C1O,2.94,,55.2,55.3,4.2,39,

Compound,Activity [1] [mM],Activity [2],Activity [3] [%],Activity [4] [%],Ratio [5],Activity [6] [%],Activity [7]
COC(=O)[C@H](O)[C@H]1OC(=O)C(c2ccc(OC)cc2)=C1O,1.55,,25.8,24.9,3.44,87.4,
COC(=O)/C=C1\OC(=O)C(c2ccc(Br)cc2)=C1O,17.7,,27.1,41.2,1.17,51.7,
COC(=O)[C@H](O)[C@H]1OC(=O)C(c2cccs2)=C1O,,,0,16.1,2.25,40.3,
COC(=O)/C=C1\OC(=O)C(c2ccc(F)cc2)=C1O,,,28.3,69.3,1.97,52.9,
COC(=O)/C(=C1/OC(=O)C(c2ccc(OC)cc2)=C1O)c1cccc(C(F)(F)F)c1,2.75,,33.9,35.8,4.08,46.3,
COC(=O)/C(=C1/OC(=O)C(c2ccc(OC)cc2)=C1O)c1ccco1,1.16,,0,28.7,3.42,62,
O=C(O)c1cc(O)c(O)c(O)c1,1.36,,,,11.7,,
COC(=O)[C@H](O)[C@H]1OC(=O)C(C(C)=O)=C1O,82.7,,0,7.4,,5.6,
COC(=O)[C@H](O)[C@H]1OC(=O)C(c2ccccc2)=C1O,1.94,> 44%,31,33.2,3.57,62,
COC(=O)[C@H](O)[C@H]1OC(=O)C(c2ccc(OCc3ccccc3)cc2)=C1O,2.16,,21.1,51,3.12,37.4,
COC(=O)[C@H](O)[C@H]1OC(=O)C(C(=O)OCc2ccccc2)=C1O,43.3,,2.6,16.8,,47.9,
COC(=O)/C(=C1/OC(=O)C(c2ccc(OC)cc2)=C1O)c1ccoc1,1.06,,13.8,36,3.35,77,
COC(=O)[C@H](O)[C@H]1OC(=O)C(c2ccc([N+](=O)[O-])cc2)=C1O,24.6,,70.7,33.4,,60.9,
COC(=O)/C=C1\OC(=O)C(c2ccc(C)cc2)=C1O,6.51,,14.1,52.7,2.56,30,
COC(=O)[C@H](O)[C@H]1OC(=O)C(c2ccc(C)cc2)=C1O,1.54,,7,43.8,3.27,42.7,
COC(=O)[C@H](O)[C@H]1OC(=O)C(c2ccc(O)cc2)=C1O,0.6,,93.4,29.4,3,63.7,
